ChEMBL document CHEMBL5357024, “MDM2 Antagonist Idasanutlin Reduces HDAC1/2 Abundance and Corepressor Partners but Not HDAC3” (ACS Med Chem Lett, 2024)
Active and inactive are the calls of the source. The rule behind the calls is not given here.

Columns and labels:
HCT-116 [1] = experiment: Effect on histone H3 lysine K56 acetylation in human HCT-116 cells assessed as increase in H3K56ac level at 0.1 to 10 uM by Western blot analysis; type: functional, cell-based; conditions: dose 0.1-10 µM
Summary of the method: (§1)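 HCT116 cells (DMEM, 10% FBS, glutamine/pen/strep, 37 °C, 5% CO2) seeded 24 h, then treated with DMSO or compound in fresh medium. Pellets after lysis were acid-extracted with 0.4 N H2SO4 at 4 °C overnight. Acid histone extract run on 4–12% bis-Tris gels, transferred to nitrocellulose and probed for H3K56ac. IRDye secondaries with infrared imaging.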

[2] = target: T1, E3 ubiquitin-protein ligase Mdm2/Histone deacetylase 3 (Homo sapiens) (UniProt Q00987+O15379); experiment: PROTAC activity at MDM2/HDAC3 in human HCT-116 cells assessed as reduction in HDAC3 abundance by measuring remaining activity at 1 uM measured after 24 hrs by Western blot analysis (reference value: 100%); type: cell-based
Summary of the method: (§2)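 HCT116 cells in DMEM with 10% FBS and glutamine/penicillin/streptomycin at 37 °C, 5% CO2. Seeded 4 × 10^5 cells/well, after 24 h treated 24 h with DMSO or compound in fresh medium. Lysed in Tris-HCl/NaCl/NP-40/Triton X-100 buffer with protease inhibitor, Bradford-quantified, 30 μg protein per lane. Quantitative Western blot with specific HDAC1/2/3 antibodies, IRDye secondaries, infrared imaging, versus DMSO. n = 2 replicates.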

[3] = target: T2, E3 ubiquitin-protein ligase Mdm2/Histone deacetylase 1 (Homo sapiens) (UniProt Q00987+Q13547); experiment: PROTAC activity at MDM2/HDAC1 in human HCT-116 cells assessed as decrease in HDAC1 abundance by measuring remaining activity at 1 uM measured after 24 hrs by Western blot analysis (reference value: 100%); type: cell-based
Summary of the method: (§3)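 HCT116 cells seeded in six-well plates for 24 h, then exposed 24 h to compound (0.01–10 μM) or DMSO in fresh medium. Lysis in Tris-HCl/NaCl/NP-40/Triton X-100 with protease inhibitor. Bradford-normalised 30 μg protein per lane. Quantitative Western blot used specific HDAC1, HDAC2, HDAC3, LSD1 or Sin3a antibodies with IRDye secondaries. Abundance compared with DMSO, n = 2 replicates.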

[4] = target: T1, E3 ubiquitin-protein ligase Mdm2/Histone deacetylase 3 (Homo sapiens); experiment: PROTAC activity at MDM2/HDAC3 in human HCT-116 cells assessed as reduction in HDAC3 abundance by measuring remaining activity at 0.1 uM measured after 24 hrs by Western blot analysis (reference value: 100%); type: cell-based; summary of the method: as §2
[5] = target: T2, E3 ubiquitin-protein ligase Mdm2/Histone deacetylase 1 (Homo sapiens); experiment: PROTAC activity at MDM2/HDAC1 in human HCT-116 cells assessed as decrease in HDAC1 abundance by measuring remaining activity at 0.1 uM measured after 24 hrs by Western blot analysis (reference value: 100%); type: cell-based; summary of the method: as §3
[6] = target: T3, E3 ubiquitin-protein ligase Mdm2/Histone deacetylase 2 (Homo sapiens) (UniProt Q00987+Q92769); experiment: PROTAC activity at MDM2/HDAC2 in human HCT-116 cells assessed as decrease in HDAC2 abundance by measuring remaining activity at 1 uM measured after 24 hrs by Western blot analysis (reference value: 100%); type: cell-based; summary of the method: as §3
[7] = target: T3, E3 ubiquitin-protein ligase Mdm2/Histone deacetylase 2 (Homo sapiens); experiment: PROTAC activity at MDM2/HDAC2 in human HCT-116 cells assessed as decrease in HDAC2 abundance by measuring remaining activity at 0.1 uM measured after 24 hrs by Western blot analysis (reference value: 100%); type: cell-based; summary of the method: as §3
[8] = target: T3, E3 ubiquitin-protein ligase Mdm2/Histone deacetylase 2 (Homo sapiens); experiment: PROTAC activity at MDM2/HDAC2 in human HCT-116 cells assessed as decrease in HDAC2 abundance by measuring remaining activity at 10 uM measured after 24 hrs by Western blot analysis (reference value: 100%); type: cell-based; summary of the method: as §3
[9] = target: T1, E3 ubiquitin-protein ligase Mdm2/Histone deacetylase 3 (Homo sapiens); experiment: PROTAC activity at MDM2/HDAC3 in human HCT-116 cells assessed as reduction in HDAC3 abundance by measuring remaining activity at 10 uM measured after 24 hrs by Western blot analysis (reference value: 100%); type: cell-based; summary of the method: as §2
[10] = target: T2, E3 ubiquitin-protein ligase Mdm2/Histone deacetylase 1 (Homo sapiens); experiment: PROTAC activity at MDM2/HDAC1 in human HCT-116 cells assessed as decrease in HDAC1 abundance by measuring remaining activity at 10 uM measured after 24 hrs by Western blot analysis (reference value: 100%); type: cell-based; summary of the method: as §3
[11] = target: Histone deacetylase 3 (Homo sapiens) (UniProt O15379); experiment: Induction of HDAC3 degradation in human HCT-116 cells assessed as reduction in HDAC3 abundance by measuring remaining activity at 1 uM measured after 24 hrs by Western blot analysis; type: cell-based; summary of the method: as §3
[12] = Inhibition of LSD1-CoREST-HDAC (unknown origin) by AMC-fluorescence assay; set-up: species or system Homo sapiens
[13] = target: Lysine-specific histone demethylase 1A (Homo sapiens) (UniProt O60341); experiment: Induction of LSD1 degradation in human HCT-116 cells assessed as reduction in LSD1 abundance by measuring remaining activity at 10 uM measured after 24 hrs by Western blot analysis (reference value: 100%); type: cell-based; summary of the method: as §3
HCT-116 [14] = experiment: Effect on histone H3 lysine K56 acetylation in human HCT-116 cells assessed as increase in H3K56ac level at 10 uM by Western blot analysis; type: functional, cell-based; summary of the method: as §1
[15] = target: T4, Paired amphipathic helix protein Sin3a (Homo sapiens) (UniProt Q96ST3); experiment: Induction of SIN3A degradation in human HCT-116 cells assessed as reduction in SIN3A abundance by measuring remaining activity at 10 uM measured after 24 hrs by Western blot analysis (reference value: 100%); type: cell-based; summary of the method: as §3
T4 sequence (whole entry): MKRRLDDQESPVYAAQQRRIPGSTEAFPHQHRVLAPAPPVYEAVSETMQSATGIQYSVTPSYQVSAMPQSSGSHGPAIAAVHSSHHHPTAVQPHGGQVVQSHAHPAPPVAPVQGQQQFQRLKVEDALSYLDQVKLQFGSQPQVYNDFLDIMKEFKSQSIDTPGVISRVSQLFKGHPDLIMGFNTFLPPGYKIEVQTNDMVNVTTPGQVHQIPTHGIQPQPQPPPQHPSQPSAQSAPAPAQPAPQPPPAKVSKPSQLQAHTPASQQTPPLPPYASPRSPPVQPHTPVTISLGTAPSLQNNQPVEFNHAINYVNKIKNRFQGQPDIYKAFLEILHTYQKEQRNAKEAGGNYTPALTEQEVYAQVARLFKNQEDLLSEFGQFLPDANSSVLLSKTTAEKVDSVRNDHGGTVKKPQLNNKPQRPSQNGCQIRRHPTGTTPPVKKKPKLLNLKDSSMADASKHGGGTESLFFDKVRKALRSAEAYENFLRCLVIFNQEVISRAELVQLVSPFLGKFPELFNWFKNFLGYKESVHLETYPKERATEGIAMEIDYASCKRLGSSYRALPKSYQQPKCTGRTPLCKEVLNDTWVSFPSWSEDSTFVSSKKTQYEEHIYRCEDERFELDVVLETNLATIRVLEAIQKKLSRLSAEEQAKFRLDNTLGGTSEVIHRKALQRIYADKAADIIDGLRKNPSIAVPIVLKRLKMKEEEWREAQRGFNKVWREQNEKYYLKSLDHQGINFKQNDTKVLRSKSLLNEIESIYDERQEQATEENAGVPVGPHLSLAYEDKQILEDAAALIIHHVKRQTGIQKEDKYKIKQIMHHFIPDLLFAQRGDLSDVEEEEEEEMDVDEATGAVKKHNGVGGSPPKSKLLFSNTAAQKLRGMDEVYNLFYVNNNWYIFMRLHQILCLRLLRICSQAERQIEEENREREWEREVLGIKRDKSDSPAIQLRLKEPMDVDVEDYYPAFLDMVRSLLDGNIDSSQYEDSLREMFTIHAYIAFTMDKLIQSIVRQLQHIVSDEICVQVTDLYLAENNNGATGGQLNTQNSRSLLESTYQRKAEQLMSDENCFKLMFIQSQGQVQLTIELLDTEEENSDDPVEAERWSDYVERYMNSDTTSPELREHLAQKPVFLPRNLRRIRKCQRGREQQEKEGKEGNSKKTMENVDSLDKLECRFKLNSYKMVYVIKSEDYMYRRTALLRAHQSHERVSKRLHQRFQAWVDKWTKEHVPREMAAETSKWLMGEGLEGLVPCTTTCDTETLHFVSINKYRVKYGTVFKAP

[16] = target: Histone deacetylase 3 (Homo sapiens) (UniProt O15379); experiment: Induction of HDAC3 degradation in human HCT-116 cells assessed as reduction in HDAC3 abundance by measuring remaining activity at 10 uM measured after 24 hrs by Western blot analysis; type: cell-based; summary of the method: as §3
[17] = target: von Hippel-Lindau disease tumor suppressor/Histone deacetylase 2 (Homo sapiens) (UniProt Q92769+P40337); experiment: PROTAC activity at VHL/HDAC2 in human HCT-116 cells assessed as decrease in HDAC2 abundance by measuring remaining activity at 10 uM measured after 24 hrs by Western blot analysis (reference value: 100%); type: cell-based; summary of the method: as §2
[18] = target: von Hippel-Lindau disease tumor suppressor/Histone deacetylase 3 (Homo sapiens) (UniProt O15379+P40337); experiment: PROTAC activity at VHL/HDAC3 in human HCT-116 cells assessed as reduction in HDAC3 abundance by measuring remaining activity at 10 uM measured after 24 hrs by Western blot analysis (reference value: 100%); type: cell-based; summary of the method: as §2
[19] = target: von Hippel-Lindau disease tumor suppressor/Histone deacetylase 1 (Homo sapiens) (UniProt Q13547+P40337); experiment: PROTAC activity at VHL/HDAC1 in human HCT-116 cells assessed as decrease in HDAC1 abundance by measuring remaining activity at 10 uM measured after 24 hrs by Western blot analysis (reference value: 100%); type: cell-based; summary of the method: as §2
von Hippel-Lindau disease tumor suppressor/Histone deacetylase 1 (Homo sapiens), sequence (P40337 whole entry, looked up): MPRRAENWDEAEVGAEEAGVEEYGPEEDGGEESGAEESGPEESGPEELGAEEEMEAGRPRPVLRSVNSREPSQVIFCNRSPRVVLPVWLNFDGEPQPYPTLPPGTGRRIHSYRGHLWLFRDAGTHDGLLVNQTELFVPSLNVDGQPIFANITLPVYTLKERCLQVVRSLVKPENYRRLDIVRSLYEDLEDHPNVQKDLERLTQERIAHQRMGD
von Hippel-Lindau disease tumor suppressor/Histone deacetylase 1 (Homo sapiens), sequence (Q13547 whole entry, looked up): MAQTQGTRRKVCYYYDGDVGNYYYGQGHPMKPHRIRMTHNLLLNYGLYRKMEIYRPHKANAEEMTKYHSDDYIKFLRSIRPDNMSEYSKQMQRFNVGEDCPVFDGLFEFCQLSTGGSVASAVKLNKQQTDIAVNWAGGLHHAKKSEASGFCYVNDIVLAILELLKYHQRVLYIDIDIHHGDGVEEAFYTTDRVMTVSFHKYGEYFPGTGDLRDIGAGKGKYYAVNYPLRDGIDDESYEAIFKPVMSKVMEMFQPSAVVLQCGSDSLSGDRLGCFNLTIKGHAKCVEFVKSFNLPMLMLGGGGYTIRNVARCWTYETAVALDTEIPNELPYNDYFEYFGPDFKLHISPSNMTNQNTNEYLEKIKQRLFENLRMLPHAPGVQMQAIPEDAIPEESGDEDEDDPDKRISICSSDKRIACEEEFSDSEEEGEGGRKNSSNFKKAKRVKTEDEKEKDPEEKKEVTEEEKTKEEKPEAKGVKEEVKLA

T1 sequence (O15379 whole entry, looked up): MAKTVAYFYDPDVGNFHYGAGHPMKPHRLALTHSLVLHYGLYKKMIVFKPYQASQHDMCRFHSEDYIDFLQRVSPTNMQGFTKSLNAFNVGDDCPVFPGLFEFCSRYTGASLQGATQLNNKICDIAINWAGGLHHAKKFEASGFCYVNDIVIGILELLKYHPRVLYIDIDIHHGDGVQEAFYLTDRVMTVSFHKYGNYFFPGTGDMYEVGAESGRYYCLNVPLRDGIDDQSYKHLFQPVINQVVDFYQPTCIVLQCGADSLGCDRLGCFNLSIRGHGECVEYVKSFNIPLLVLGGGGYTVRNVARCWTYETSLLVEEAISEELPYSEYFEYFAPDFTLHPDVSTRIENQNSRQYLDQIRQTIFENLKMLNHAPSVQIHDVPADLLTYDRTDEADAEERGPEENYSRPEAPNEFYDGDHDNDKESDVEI
T1 sequence (Q00987 whole entry, looked up): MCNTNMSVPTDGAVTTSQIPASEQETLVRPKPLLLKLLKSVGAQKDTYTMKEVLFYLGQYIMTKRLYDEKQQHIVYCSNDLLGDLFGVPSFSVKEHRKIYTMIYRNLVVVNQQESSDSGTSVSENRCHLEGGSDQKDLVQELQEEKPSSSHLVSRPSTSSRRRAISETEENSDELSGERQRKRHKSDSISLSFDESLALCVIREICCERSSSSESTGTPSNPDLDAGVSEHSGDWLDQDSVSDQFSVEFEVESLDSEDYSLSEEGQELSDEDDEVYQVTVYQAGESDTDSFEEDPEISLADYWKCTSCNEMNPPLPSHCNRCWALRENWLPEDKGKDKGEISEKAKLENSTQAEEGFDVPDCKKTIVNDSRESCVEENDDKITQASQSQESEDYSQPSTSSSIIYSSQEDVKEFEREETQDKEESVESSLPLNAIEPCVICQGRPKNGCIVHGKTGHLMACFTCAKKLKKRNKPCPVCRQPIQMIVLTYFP
Histone deacetylase 3 (Homo sapiens), sequence (O15379 whole entry): as the sequence (O15379 whole entry, looked up) above
T3 sequence (Q00987 whole entry, looked up): as the sequence (Q00987 whole entry, looked up) above
T3 sequence (Q92769 whole entry, looked up): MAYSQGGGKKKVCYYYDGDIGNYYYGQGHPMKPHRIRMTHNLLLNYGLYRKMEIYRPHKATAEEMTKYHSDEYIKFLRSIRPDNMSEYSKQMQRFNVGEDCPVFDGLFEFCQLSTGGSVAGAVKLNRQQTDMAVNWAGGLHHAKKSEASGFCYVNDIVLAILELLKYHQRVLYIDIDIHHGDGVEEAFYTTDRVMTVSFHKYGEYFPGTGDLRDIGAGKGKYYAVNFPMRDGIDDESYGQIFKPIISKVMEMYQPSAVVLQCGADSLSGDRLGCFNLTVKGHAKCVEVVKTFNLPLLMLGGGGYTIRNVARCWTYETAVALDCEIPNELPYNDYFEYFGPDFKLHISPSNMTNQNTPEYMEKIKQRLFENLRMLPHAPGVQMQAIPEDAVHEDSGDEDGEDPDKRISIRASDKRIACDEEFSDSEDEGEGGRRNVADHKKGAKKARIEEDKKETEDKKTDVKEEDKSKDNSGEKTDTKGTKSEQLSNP
T2 sequence (Q00987 whole entry, looked up): as the sequence (Q00987 whole entry, looked up) above
T2 sequence (Q13547 whole entry, looked up): as the sequence (Q13547 whole entry, looked up) above
von Hippel-Lindau disease tumor suppressor/Histone deacetylase 2 (Homo sapiens), sequence (P40337 whole entry, looked up): as the sequence (P40337 whole entry, looked up) above
von Hippel-Lindau disease tumor suppressor/Histone deacetylase 2 (Homo sapiens), sequence (Q92769 whole entry, looked up): as the sequence (Q92769 whole entry, looked up) above
von Hippel-Lindau disease tumor suppressor/Histone deacetylase 3 (Homo sapiens), sequence (O15379 whole entry, looked up): as the sequence (O15379 whole entry, looked up) above
von Hippel-Lindau disease tumor suppressor/Histone deacetylase 3 (Homo sapiens), sequence (P40337 whole entry, looked up): as the sequence (P40337 whole entry, looked up) above

Activity [2]	Activity [3]	Activity [4]	Activity [5]	Activity [6]	Activity [7]	Activity [8]	Activity [9]	Activity [10]	Activity [11]	IC50 [12]	Activity [13]	Activity [15]	Activity [16]	Activity [17]	Activity [18]	Activity [19]	SMILES	Activity (HCT-116 [1])	Activity (HCT-116 [14])
128%	85%	112%	91%	94%	102%	84%	122%	65%	–	–	–	–	–	–	–	–	COc1cc(C(=O)NCCOCCOCCOCCC(=O)Nc2ccc(C(=O)Nc3ccccc3N)cc2)ccc1NC(=O)[C@@H]1N[C@@H](CC(C)(C)C)[C@](C#N)(c2ccc(Cl)cc2F)[C@H]1c1cccc(Cl)c1F	inactive	–
102%	103%	101%	98%	101%	100%	103%	118%	109%	–	–	–	–	–	–	–	–	COc1cc(C(=O)NCCCCCCCCCCCC(=O)Nc2ccc(C(=O)Nc3ccccc3N)cc2)ccc1NC(=O)[C@@H]1N[C@@H](CC(C)(C)C)[C@](C#N)(c2ccc(Cl)cc2F)[C@H]1c1cccc(Cl)c1F	–	–
–	–	–	–	–	–	–	–	–	122%	~0.5 µM	109%	81%	138%	–	–	–	CC(=O)Nc1ccc(C(=O)Nc2ccccc2N)cc1 [TACEDINALINE]	–	Active
–	–	–	–	–	–	–	–	–	–	–	97%	85%	–	58%	88%	37%	Cc1ncsc1-c1ccc(CNC(=O)[C@@H]2C[C@@H](O)CN2C(=O)[C@@H](NC(=O)CCCCCCCCCCC(=O)Nc2ccc(C(=O)Nc3ccccc3N)cc2)C(C)(C)C)cc1	–	Active
114%	88%	114%	93%	101%	100%	100%	109%	101%	–	–	–	–	–	–	–	–	COc1cc(C(=O)NCCCCCCCC(=O)Nc2ccc(C(=O)Nc3ccccc3N)cc2)ccc1NC(=O)[C@@H]1N[C@@H](CC(C)(C)C)[C@](C#N)(c2ccc(Cl)cc2F)[C@H]1c1cccc(Cl)c1F	–	–
–	–	–	–	–	–	–	–	–	110%	–	–	–	101%	–	–	–	COc1cc(C(=O)O)ccc1NC(=O)[C@@H]1N[C@@H](CC(C)(C)C)[C@](C#N)(c2ccc(Cl)cc2F)[C@H]1c1cccc(Cl)c1F	–	–
